SMILES strings stand for the structures. Calls of active or inactive are those of the source. No cut-off for these calls is given here.

Assay [1] has as its target T1, Hypoxia inducible factors; HIF-1-alpha, HIF-2-alpha (Homo sapiens, UniProt Q16665+Q99814). As to conditions: T47D, at 1 to 10 µM.
The target in assay [2] is T1, Hypoxia inducible factors; HIF-1-alpha, HIF-2-alpha. The assay is described as follows: Inhibition of 1, 10-phenanthroline-induced HIF1 activation in human T47D cells by HRE3-TK-luciferase reporter gene assay. The assay is classed as cell-based. In general terms: A reporter such as luciferase makes a cellular process visible.
For assay [3] the target is unchanged. The assay is described as follows: Inhibition of hypoxia-induced HIF1 activation in human T47D cells by HRE3-TK-luciferase reporter gene assay. The assay is classed as cell-based.
The target is the same in assay [4]. As to the kind of experiment: Inhibition of HIF1-mediated proliferation of hypoxia-stimulated human SK-BR-3 cells at 0.31 to 20 uM after 48 hrs by SRB assay. The assay is classed as cell-based. The essentials:
(§1)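 Exponentially growing cells were seeded at 30,000/well and held overnight at 37 °C in DMEM/F12 with 10% FBS and pen/strep. Compound (0.31–20 µM) was added in serum-free medium for 48 h. Viability was read by sulforhodamine B. % Inhibition = [1 − (ODtreated/ODcontrol)] × 100, from triplicate wells.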
For orientation: Sulforhodamine B stains cellular protein and so reports cell mass.

Assay [5] shares this target. The assay is described as follows: Inhibition of HIF1-mediated proliferation of hypoxia-stimulated human SK-BR-3 cells up to 20 uM after 16 hrs by SRB assay. It counts as cell-based. The essentials: (§2)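 Short-term viability: cells exposed to compound at up to 20 µM for 16 h under hypoxia (1% O2), then read by sulforhodamine B and expressed as % inhibition of untreated control.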

For assay [6] the target is unchanged. As to the kind of experiment: Inhibition of HIF1-mediated proliferation of hypoxia-stimulated human MDA-MB-231 cells after 48 hrs by SRB assay. The assay is classed as cell-based. The method, boiled down:
as §1

For assay [7], the system named is T47D. As to the kind of experiment: Effect on cellular respiration in human T47D cells assessed as increase in oxygen consumption at 1 uM. The assay is classed as functional. The essentials:
(§3)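 Oxygen consumption of intact T47D cells monitored with a Clark-type electrode. Rate with compound expressed as % control (compound rate/control rate). n = 3; FCCP run as positive control.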

Assay [8] has as its target T1, Hypoxia inducible factors; HIF-1-alpha, HIF-2-alpha. The assay is described as follows: Inhibition of HIF1-mediated proliferation of hypoxia-stimulated human PC3 cells after 48 hrs by SRB assay. The assay is classed as cell-based. The following applies: PC-3. The essentials: as §1
The subject of assay [9] is T47D. The assay is described as follows: Effect on cellular respiration in human T47D cells assessed as decrease in oxygen consumption at 10 uM n presence of mitochondrial uncoupler FCCP. The assay is classed as functional, cell-based.
The subject of assay [10] is T47D. As to the kind of experiment: Induction of state 4 respiration of human T47D cells. It counts as functional, cell-based. The method, boiled down:
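T47D respiration measured by Clark-type electrode. Oligomycin (1 µM final) added to establish state 4 respiration, then compound added at specified concentrations to test resumption of oxygen consumption; FCCP used as positive control.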

Assay [11] addresses T1, Hypoxia inducible factors; HIF-1-alpha, HIF-2-alpha. As to the kind of experiment: Inhibition of HIF1-mediated proliferation of hypoxia-stimulated human SK-BR-3 cells at 20 uM after 48 hrs by SRB assay. The assay is classed as cell-based. The method, boiled down:
as §1

Assay [12] relates to T47D. As to the kind of experiment: Cytotoxicity against human T47D cells. It counts as cell-based.
Assay [13] has as its target T1, Hypoxia inducible factors; HIF-1-alpha, HIF-2-alpha. The assay is described as follows: Inhibition of HIF1-mediated migration of human MDA-MB-231 cells at 20 uM by wound healing assay. It counts as cell-based. The essentials: (§4)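 Confluent MDA-MB-231 monolayers were scratched with pipet tips. Compound (5 or 20 µM) was added for 22 h under normoxia (95% air:5% CO2) or hypoxia (1% O2:94% N2:5% CO2). Cells were then fixed, stained and imaged. Parallel viability was checked by sulforhodamine B, as % of untreated control under matching oxygen conditions.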

The target is the same in assay [14]. The assay is described as follows: Inhibition of hypoxia-induced HIF1 activation in human PC3 cells by HRE3-TK-luciferase reporter gene assay. It counts as cell-based. The following applies: pc-3. The essentials:
(§5)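 HIF-1 activity measured with the pHRE3-TK-Luc luciferase reporter in PC-3 cells. Cycloheximide 100 µM served as the positive control. Run in triplicate, representative of two independent experiments. IC50 reported with 95% CI.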

For assay [15] the target is unchanged. As to the kind of experiment: Inhibition of HIF1-mediated proliferation of hypoxia-stimulated human MDA-MB-231 cells up to 20 uM after 16 hrs by SRB assay. The assay is classed as cell-based. The essentials:
as §2

For assay [16] the target is unchanged. As to the kind of experiment: Inhibition of HIF1-mediated proliferation of hypoxia-stimulated human MDA-MB-231 cells at 0.31 to 20 uM after 48 hrs by SRB assay. It counts as cell-based. The essentials: as §1
Assay [17] has as its system T47D. As to the kind of experiment: Effect on cellular respiration in human T47D cells assessed as increase in oxygen consumption at 1 uM in presence of mitochondrial uncoupler FCCP. The assay is classed as functional, cell-based.
For assay [18], the system named is MDA-MB-231. As to the kind of experiment: Inhibition of human MDA-MB-231 cell migration at 5 to 20 uM after 22 hrs under hypoxic condition. It counts as functional, cell-based. The method, boiled down: as §4
The target in assay [19] is T1, Hypoxia inducible factors; HIF-1-alpha, HIF-2-alpha. As to the kind of experiment: Inhibition of 1, 10-phenanthroline-induced HIF1 activation in human PC3 cells by HRE3-TK-luciferase reporter gene assay. It counts as cell-based. As to conditions: pc-3. The method, boiled down: as §5
The subject of assay [20] is T47D. As to the kind of experiment: Decrease in mitochondrial membrane potential in human T47D cells 1 to 10 uM after 15 mins by TMRM assay. It counts as functional, cell-based. The essentials: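 T47D cells seeded at 100,000/well on chambered coverglass overnight, then switched to TES buffer (20 mM, pH 7.3) with salts, 5 mM glucose, 0.3% BSA and 2 nM TMRM. Loaded 1 h 15 min at 37 °C, then compound added for 15 min. Live-cell epifluorescence imaging; FCCP as reference.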

Assay [21] concerns the target T1, Hypoxia inducible factors; HIF-1-alpha, HIF-2-alpha. The assay is described as follows: Inhibition of HIF1-mediated proliferation of hypoxia-stimulated human PC3 cells at 0.31 to 20 uM after 48 hrs by SRB assay. It counts as cell-based. The following applies: PC-3. The essentials:
as §1

The subject of assay [22] is T47D. The assay is described as follows: Effect on cellular respiration in human T47D cells assessed as decrease in oxygen consumption at 10 uM. The assay is classed as functional. The essentials:
as §3

Assay [23] addresses T1, Hypoxia inducible factors; HIF-1-alpha, HIF-2-alpha. The assay is described as follows: Inhibition of HIF1-mediated proliferation of hypoxia-stimulated human PC3 cells up to 20 uM after 16 hrs by SRB assay. It counts as cell-based. As to conditions: PC-3. The method, boiled down: as §2
The test system of assay [24] is MDA-MB-231. The assay is described as follows: Inhibition of human MDA-MB-231 cell migration at 5 to 20 uM after 22 hrs under normoxic condition. The assay is classed as functional, cell-based. The method, boiled down: as §4
For assay [25], the target named is T1, Hypoxia inducible factors; HIF-1-alpha, HIF-2-alpha. The assay is described as follows: Inhibition of HIF1-mediated proliferation of hypoxia-stimulated human T47D cells at 20 uM after 48 hrs by SRB assay. The assay is classed as cell-based. The method, boiled down:
as §1

Assay [26] has the same target. As to the kind of experiment: Inhibition of HIF1-mediated proliferation of hypoxia-stimulated human MDA-MB-231 cells at 20 uM after 48 hrs by SRB assay. It counts as cell-based. The method, boiled down:
as §1

Assay [27] shares this target. As to the kind of experiment: Inhibition of HIF1-mediated proliferation of hypoxia-stimulated human T47D cells up to 20 uM after 16 hrs by SRB assay. It counts as cell-based. The method, boiled down:
as §2

The target is the same in assay [28]. As to the kind of experiment: Inhibition of HIF1-mediated proliferation of hypoxia-stimulated human T47D cells at 0.31 to 20 uM after 48 hrs by SRB assay. The assay is classed as cell-based. The essentials: as §1
For assay [29] the target is unchanged. The assay is described as follows: Inhibition of HIF1-mediated proliferation of hypoxia-stimulated human SK-BR-3 cells after 48 hrs by SRB assay. The assay is classed as cell-based. The essentials:
as §1

Assay [30] shares this target. As to the kind of experiment: Inhibition of HIF1-mediated proliferation of hypoxia-stimulated human PC3 cells at 20 uM after 48 hrs by SRB assay. The assay is classed as cell-based. The following applies: PC-3. The method, boiled down:
as §1

Assay [31] has the same target. As to the kind of experiment: Inhibition of HIF1-mediated secreted VEGF expression in hypoxia-stimulated human T47D cells by […]. It counts as cell-based. The essentials: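 T47D cells treated with compound (1, 3, 10 µM) under hypoxia (1% O2, 16 h). Secreted VEGF in conditioned medium quantified by ELISA and normalized to cellular protein (micro BCA). n = 3 from one experiment, representative of two. One-way ANOVA with Bonferroni post hoc.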

What is called inhibition is how much of the control response was suppressed. Broadly, the IC50 is the concentration that inhibits the measured activity by half. Read a high IC50 as lower potency. Turning to `N#CC(C#N)=NNc1ccc(OC(F)(F)F)cc1`, the inhibition result in [1] was “Active”. For the same molecule, the half-inhibitory concentration (IC50) in assay [2] is 310 nM; in assay [3] it was 510 nM.
Regarding `CCC(C)C(=O)c1c(O)c(CC=C(C)C)c(O)c2c(C(CC)OC(C)=O)cc(=O)oc12` (centres undefined), the inhibition was 50% in [4]; under 30% in assay [5]; “Dose-dependent effect” in [6]; “Dose-dependent effect” in assay [8]; 53% in assay [11]; 25% in assay [13]. Moreover, the inhibition in assay [15] was under 30%; in assay [16], 50%; in assay [21], 40%; in [23], under 30%; in assay [25], 54%; in assay [26] it was 52%. The inhibition was under 30% in [27]; 50% in [28]; “Dose-dependent effect” in assay [29]; 40% in assay [30]; “Dose-dependent effect” in [31]. In addition, in assay [1], the inhibition result is “inactive”. The Activity in the assay on T47D [7] was determined as 30%. Moreover, the outcome in the assay with T47D [9], in the assay on T47D [10], with T47D [17], in the assay on MDA-MB-231 [18] and in the assay on MDA-MB-231 [24] was Active. The half-maximal inhibitory concentration (IC50) was 890 nM in assay [2]; over 20000 nM with T47D [12]; 2000 nM in assay [14]; 6500 nM in assay [19]; 960 nM in [3]. Also, in the assay with T47D [20], the inhibition entry is “Active”. For the same molecule, the inhibition at 10 µM with T47D [22] was found to be 50%.

The values are drawn from ChEMBL document CHEMBL1641385, “Mammea E/BB, an isoprenylated dihydroxycoumarin protonophore that potently uncouples mitochondrial electron transport, disrupts hypoxic signaling in tumor cells” (J Nat Prod, 2010).
